Assay results reported in ChEMBL document CHEMBL5029188.

Tests used:
[1] = Inhibition of MERS CoV 3C like protease using FAM-SAVLQ/SG-QLX520 as substrate pretreated for 30 mins followed by substrate addition and measured after 1 hr by FRET assay; set-up: species or system Middle East respiratory syndrome-related coronavirus
[2] = Inhibition of SARS CoV-2 3C like protease expressed in HEK293T cells transfected with pGlo-VRLQS incubated for 6 hrs by firefly/renilla luciferase reporter assay; format: cell-based; settings: Severe acute respiratory syndrome coronavirus 2, HEK-293T
Outline: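 HEK293T cells, one day old, were co-transfected with pR-SARS-CoV-2 3CLpro (3CLpro gene in a PRRSV replicon, between ORF1b and 2a) and pGlo-VRLQS (caged firefly luciferase with a VRLQS cleavage site, plus Renilla control). C145A-mutant and mock transfections served as negative controls. Next morning, serial compound dilutions were added for 6 h at 37 C. Read-out was the firefly/Renilla ratio, and EC50 came from a variable-slope fit.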

[3] = system: SARS-CoV-2; assay: Antiviral activity against SARS CoV-2 infected in African green monkey Vero cells assessed as inhibition of viral replication incubated for 48 to 72 hrs by plaque reduction assay; format: functional, organism-based; settings: Severe acute respiratory syndrome coronavirus 2, Vero
[4] = system: HEK-293T; assay: Cytotoxicity against HEK293T cells assessed as reduction in cell viability measured after 72 hrs by CytoTox 96 nonradioactive cytotoxicity assay; format: cell-based; settings: human
Outline: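 HEK293T cells were exposed to compound at 1 to 100 μM for 72 h. Cytotoxicity was read with a CytoTox 96 nonradioactive kit, and CC50 was fitted with a variable-slope curve.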

[5] = Inhibition of SARS CoV-2 3C like protease using FAM-SAVLQ/SG-QLX520 as substrate pretreated for 1 hr followed by substrate addition and measured after 1 hr by FRET assay; set-up: species or system Severe acute respiratory syndrome coronavirus 2
Outline: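 SARS-CoV-2 3CLpro was expressed from pET-28a(+). It was preincubated with serial compound dilutions at 37°C for 1 h in 20 mM HEPES pH 8, 200 mM NaCl, 0.4 mM EDTA, 60% glycerol and 6 mM DTT. IC50 came from a variable-slope fit, averaging at least two determinations.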

Row | Compound | IC50 [1] [nM] | EC50 [2] [nM] | EC50 [3] [nM] | CC50 [4] [nM] | IC50 [5] [nM]
1 | CC(C)C[C@H](NC(=O)OCC1CCC(F)(F)CC1)C(=O)N[C@H](C=O)C[C@@H]1CCNC1=O | 80 |  |  |  | 
2 | CCCC[C@H]1CC[C@H](OC(=O)N[C@@H](CC(C)C)C(=O)N[C@@H](C[C@@H]2CCNC2=O)C(O)S(=O)(=O)O)CC1 (some centres not stated) | 150 | 4230 | 850 | 58000 | 
3 | CC(C)C[C@H](NC(=O)O[C@H]1CC[C@H](c2ccccc2)CC1)C(=O)N[C@@H](C[C@@H]1CCNC1=O)C(O)S(=O)(=O)O (some centres not stated) |  |  |  |  | 230
4 | CCC[C@H]1CC[C@H](OC(=O)N[C@@H](CC(C)C)C(=O)N[C@@H](C[C@@H]2CCNC2=O)C(O)S(=O)(=O)O)CC1 (some centres not stated) |  |  |  |  | 190
5 | [2H]C([2H])(OC(=O)N[C@@H](CC(C)C)C(=O)N[C@@H](C[C@@H]1CCNC1=O)C(O)S(=O)(=O)[O-])c1ccc(F)cc1.[Na+] (some centres not stated) |  |  |  |  | 320
6 | CC(C)C[C@H](NC(=O)OCc1cccc(F)c1)C(=O)N[C@H](C=O)C[C@@H]1CCNC1=O | 70 | 5280 |  | > 100000 | 350
7 | CC(C)C[C@H](NC(=O)OC(Cc1ccccc1)c1ccccc1)C(=O)N[C@@H](C[C@@H]1CCNC1=O)C(O)S(=O)(=O)O (some centres not stated) |  |  |  |  | 310
8 | CC(C)C[C@H](NC(=O)O[C@H]1CC[C@H](C(C)C)CC1)C(=O)N[C@@H](C[C@@H]1CCNC1=O)C(O)S(=O)(=O)O (some centres not stated) |  |  |  |  | 240
9 | [2H]C([2H])(OC(=O)N[C@@H](CC(C)C)C(=O)N[C@H](C=O)C[C@@H]1CCNC1=O)c1ccc(F)cc1 |  |  |  |  | 390
11 | CC(C)C[C@H](NC(=O)OC(Cc1ccccc1)C1CCC(F)(F)CC1)C(=O)N[C@H](C=O)C[C@@H]1CCNC1=O (some centres not stated) | 100 | 2950 |  | > 100000 | 310
12 | [2H]C([2H])(OC(=O)N[C@@H](CC(C)C)C(=O)N[C@H](C=O)C[C@@H]1CCNC1=O)[C@H]1CC[C@H](CCC)CC1 |  |  |  |  | 330
13 | CC(C)C[C@H](NC(=O)OC(C)C1CCC(F)(F)CC1)C(=O)N[C@@H](C[C@@H]1CCNC1=O)C(O)S(=O)(=O)O (some centres not stated) |  |  |  |  | 260
14 | CCCC(OC(=O)N[C@@H](CC(C)C)C(=O)N[C@@H](C[C@@H]1CCNC1=O)C(O)S(=O)(=O)O)c1ccccc1 (some centres not stated) | 130 | 3720 |  | > 100000 | 210
15 | CC(C)C[C@H](NC(=O)OCc1ccccc1F)C(=O)N[C@@H](C[C@@H]1CCNC1=O)C(O)S(=O)(=O)O (some centres not stated) |  |  |  |  | 380
16 | CC(C)C[C@H](NC(=O)OC[C@H]1CC[C@@H](C(F)(F)F)CC1)C(=O)N[C@H](C=O)C[C@@H]1CCNC1=O |  |  |  |  | 230
17 | CC(C)C[C@H](NC(=O)OCc1ccccc1F)C(=O)N[C@H](C=O)C[C@@H]1CCNC1=O |  |  |  |  | 340
18 | CCCCC(OC(=O)N[C@@H](CC(C)C)C(=O)N[C@@H](C[C@@H]1CCNC1=O)C(O)S(=O)(=O)O)C1CCC(F)(F)CC1 (some centres not stated) |  |  |  |  | 270
19 | CC(C)C[C@H](NC(=O)OC(Cc1ccccc1)c1ccccc1)C(=O)N[C@H](C=O)C[C@@H]1CCNC1=O (some centres not stated) |  |  |  |  | 500
20 | CC(C)C[C@H](NC(=O)OC1CCC(C)(C)CC1)C(=O)N[C@@H](C[C@@H]1CCNC1=O)C(O)S(=O)(=O)O (some centres not stated) | 120 | 1670 |  | > 100000 | 240
21 | CCC[C@H]1CC[C@H](COC(=O)N[C@@H](CC(C)C)C(=O)N[C@@H](C[C@@H]2CCNC2=O)C(O)S(=O)(=O)O)CC1 (some centres not stated) | 110 | 4430 |  | 44000 | 200
22 | CC(C)C[C@H](NC(=O)OC(C)(C)C1CCC(F)(F)CC1)C(=O)N[C@H](C=O)C[C@@H]1CCNC1=O |  |  |  |  | 1200
23 | CC(C)C[C@H](NC(=O)O[C@H]1CC[C@H](c2ccccc2)CC1)C(=O)N[C@H](C=O)C[C@@H]1CCNC1=O |  |  |  |  | 220
24 | CC(C)C[C@H](NC(=O)OC(c1ccccc1)C1CCC(F)(F)CC1)C(=O)N[C@H](C=O)C[C@@H]1CCNC1=O (some centres not stated) | 40 | 1030 |  | > 100000 | 130

Row | Compound | IC50 [1] [nM] | EC50 [2] [nM] | EC50 [3] [nM] | CC50 [4] [nM] | IC50 [5] [nM]
25 | CC(C)C[C@H](NC(=O)OCc1c(F)c(F)c(F)c(F)c1F)C(=O)N[C@@H](C[C@@H]1CCNC1=O)C(O)S(=O)(=O)O (some centres not stated) | 80 | 4840 |  | > 100000 | 
26 | CCCCC(OC(=O)N[C@@H](CC(C)C)C(=O)N[C@H](C=O)C[C@@H]1CCNC1=O)C1CCC(F)(F)CC1 (some centres not stated) |  |  |  |  | 190
27 | [2H]C([2H])(OC(=O)N[C@@H](CC(C)C)C(=O)N[C@@H](C[C@@H]1CCNC1=O)C(O)S(=O)(=O)[O-])C1CCC(F)(F)CC1.[Na+] (some centres not stated) |  |  |  |  | 210
28 | [2H]C([2H])(OC(=O)N[C@@H](CC(C)C)C(=O)N[C@@H](C[C@@H]1CCNC1=O)C(O)S(=O)(=O)[O-])[C@H]1CC[C@H](CCC)CC1.[Na+] (some centres not stated) |  |  |  |  | 330
29 | CC(C)C[C@H](NC(=O)OC[C@H]1CC[C@H](C(F)(F)F)CC1)C(=O)N[C@H](C=O)C[C@@H]1CCNC1=O |  |  |  |  | 250
30 | [2H]C([2H])(OC(=O)N[C@@H](CC(C)C)C(=O)N[C@H](C=O)C[C@@H]1CCNC1=O)c1c(F)c(F)c(F)c(F)c1F |  |  |  |  | 470
31 | CCC[C@H]1CC[C@H](OC(=O)N[C@@H](CC(C)C)C(=O)N[C@H](C=O)C[C@@H]2CCNC2=O)CC1 |  |  |  |  | 250
32 | CC(C)C[C@H](NC(=O)O[C@H]1CC[C@H](C(C)C)CC1)C(=O)N[C@H](C=O)C[C@@H]1CCNC1=O |  |  |  |  | 240
33 | CC(C)C[C@H](NC(=O)OC(Cc1ccccc1)C1CCC(F)(F)CC1)C(=O)N[C@@H](C[C@@H]1CCNC1=O)C(O)S(=O)(=O)O (some centres not stated) | 140 | 3500 |  | > 100000 | 290
34 | CC(C)C[C@H](NC(=O)OC[C@H]1CC[C@H](C(F)(F)F)CC1)C(=O)N[C@@H](C[C@@H]1CCNC1=O)C(O)S(=O)(=O)O (some centres not stated) |  |  |  |  | 190
35 | CC(C)C[C@H](NC(=O)OCc1c(F)c(F)c(F)c(F)c1F)C(=O)N[C@H](C=O)C[C@@H]1CCNC1=O | 50 | 3270 |  | > 100000 | 
36 | CC(C)C[C@H](NC(=O)OC(C)C1CCC(F)(F)CC1)C(=O)N[C@H](C=O)C[C@@H]1CCNC1=O (some centres not stated) |  |  |  |  | 260
37 | CC(C)C[C@H](NC(=O)OCc1ccc(F)cc1)C(=O)N[C@H](C=O)C[C@@H]1CCNC1=O |  |  |  |  | 390
38 | CCCC(OC(=O)N[C@@H](CC(C)C)C(=O)N[C@H](C=O)C[C@@H]1CCNC1=O)c1ccccc1 (some centres not stated) | 80 | 2390 |  | > 100000 | 330
39 | CC(C)C[C@H](NC(=O)OCc1ccccc1)C(=O)N[C@@H](C[C@@H]1CCNC1=O)C(O)S(=O)(=O)O (some centres not stated) |  |  | 230 |  | 
40 | CC(C)C[C@H](NC(=O)OCc1ccc(F)cc1)C(=O)N[C@@H](C[C@@H]1CCNC1=O)C(O)S(=O)(=O)O (some centres not stated) |  |  |  |  | 400
41 | CC(C)C[C@H](NC(=O)OCC1CCC(F)(F)CC1)C(=O)N[C@@H](C[C@@H]1CCNC1=O)C(O)S(=O)(=O)O (some centres not stated) | 100 |  |  |  | 
42 | CC(C)C[C@H](NC(=O)OC[C@H]1CC[C@@H](C(F)(F)F)CC1)C(=O)N[C@@H](C[C@@H]1CCNC1=O)C(O)S(=O)(=O)O (some centres not stated) |  |  |  |  | 200
43 | CCCC[C@H]1CC[C@H](OC(=O)N[C@@H](CC(C)C)C(=O)N[C@H](C=O)C[C@@H]2CCNC2=O)CC1 | 120 | 4840 |  | 55000 | 170
44 | [2H]C([2H])(OC(=O)N[C@@H](CC(C)C)C(=O)N[C@@H](C[C@@H]1CCNC1=O)C(O)S(=O)(=O)[O-])c1c(F)c(F)c(F)c(F)c1F.[Na+] (some centres not stated) |  |  |  |  | 600
45 | CC(C)C[C@H](NC(=O)OCc1cccc(F)c1)C(=O)N[C@@H](C[C@@H]1CCNC1=O)C(O)S(=O)(=O)O (some centres not stated) | 70 | 3400 |  | > 100000 | 360
46 | CC(C)C[C@H](NC(=O)OC1CCC(C)(C)CC1)C(=O)N[C@H](C=O)C[C@@H]1CCNC1=O | 120 | 3480 |  | > 100000 | 250
47 | CC(C)C[C@H](NC(=O)OC(C)(C)C1CCC(F)(F)CC1)C(=O)N[C@@H](C[C@@H]1CCNC1=O)C(O)S(=O)(=O)O (some centres not stated) |  |  |  |  | 1250
